Tests used:
[1] = molecular target: Serine/threonine-protein kinase B-raf (Homo sapiens, UniProt P15056, V600E); assay: Inhibition of human BRAF V600E mutant using myelin basic protein as substrate in presence of [gamma-33P]ATP incubated for 40 mins by scintillation counting method
How it was run: (§1)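 Radiometric kinase assay run at Reaction Biology. Kinase (5−10 mU) in 25 mM Tris pH 7.5, 0.02 mM EGTA, 10 mM magnesium acetate with 0.66 mg/mL myelin basic protein and [γ-33P]ATP at 1 μM ATP. Reaction started with Mg-ATP and run 40 min at room temperature, then stopped with 3% phosphoric acid. Spotted on P30 filtermat, washed, scintillation counted.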

[2] = molecular target: Serine/threonine-protein kinase B-raf (Homo sapiens, UniProt P15056); assay: Inhibition of human wild type BRAF using myelin basic protein as substrate in presence of [gamma-33P]ATP incubated for 40 mins by scintillation counting method; how it was run: as §1
[3] = molecular target: RAF proto-oncogene serine/threonine-protein kinase (Homo sapiens, UniProt P04049); assay: Inhibition of human wild type CRAF using myelin basic protein as substrate in presence of [gamma-33P]ATP incubated for 40 mins by scintillation counting method
Chain of RAF proto-oncogene serine/threonine-protein kinase (P04049 whole entry): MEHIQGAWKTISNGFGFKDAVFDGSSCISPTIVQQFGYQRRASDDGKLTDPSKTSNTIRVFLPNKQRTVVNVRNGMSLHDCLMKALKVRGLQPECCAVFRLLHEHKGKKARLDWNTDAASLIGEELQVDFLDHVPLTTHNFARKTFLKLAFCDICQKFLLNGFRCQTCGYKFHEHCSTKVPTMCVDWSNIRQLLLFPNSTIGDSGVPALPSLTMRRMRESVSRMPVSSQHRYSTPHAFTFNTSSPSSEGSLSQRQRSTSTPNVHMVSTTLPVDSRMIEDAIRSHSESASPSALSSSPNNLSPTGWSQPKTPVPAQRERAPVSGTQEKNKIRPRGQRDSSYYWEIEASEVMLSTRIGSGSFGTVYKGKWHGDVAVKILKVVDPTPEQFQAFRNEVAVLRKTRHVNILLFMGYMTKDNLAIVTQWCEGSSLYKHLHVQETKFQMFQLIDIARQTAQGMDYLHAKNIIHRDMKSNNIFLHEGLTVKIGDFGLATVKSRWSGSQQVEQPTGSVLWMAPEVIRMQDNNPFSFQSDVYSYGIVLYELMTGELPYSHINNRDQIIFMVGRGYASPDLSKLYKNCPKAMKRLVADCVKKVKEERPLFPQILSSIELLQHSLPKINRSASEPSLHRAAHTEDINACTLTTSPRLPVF

Chain of Serine/threonine-protein kinase B-raf (Homo sapiens, UniProt P15056, V600E) (P15056 2-766 V600E limits assumed): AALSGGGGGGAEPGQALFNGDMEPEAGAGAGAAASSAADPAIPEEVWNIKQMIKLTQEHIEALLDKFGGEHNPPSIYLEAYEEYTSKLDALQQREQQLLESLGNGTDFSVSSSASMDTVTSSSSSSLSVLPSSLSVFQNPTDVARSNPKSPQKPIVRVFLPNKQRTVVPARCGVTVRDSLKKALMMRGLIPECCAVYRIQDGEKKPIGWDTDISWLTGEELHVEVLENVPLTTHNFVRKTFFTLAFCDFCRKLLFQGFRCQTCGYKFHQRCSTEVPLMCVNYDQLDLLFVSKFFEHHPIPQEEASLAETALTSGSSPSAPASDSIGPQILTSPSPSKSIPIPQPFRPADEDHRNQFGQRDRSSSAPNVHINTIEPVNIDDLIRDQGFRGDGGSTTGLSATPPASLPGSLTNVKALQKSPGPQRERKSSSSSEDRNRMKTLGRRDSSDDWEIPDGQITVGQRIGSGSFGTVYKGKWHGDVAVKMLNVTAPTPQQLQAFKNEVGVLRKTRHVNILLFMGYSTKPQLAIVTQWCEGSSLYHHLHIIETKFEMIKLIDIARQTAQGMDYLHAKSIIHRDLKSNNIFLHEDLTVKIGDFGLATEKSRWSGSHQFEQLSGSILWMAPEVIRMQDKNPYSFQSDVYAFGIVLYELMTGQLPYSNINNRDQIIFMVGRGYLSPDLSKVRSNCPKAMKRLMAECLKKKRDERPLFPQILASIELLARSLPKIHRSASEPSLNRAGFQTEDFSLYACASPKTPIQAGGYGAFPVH
Chain of Serine/threonine-protein kinase B-raf (Homo sapiens, UniProt P15056) (P15056 whole entry): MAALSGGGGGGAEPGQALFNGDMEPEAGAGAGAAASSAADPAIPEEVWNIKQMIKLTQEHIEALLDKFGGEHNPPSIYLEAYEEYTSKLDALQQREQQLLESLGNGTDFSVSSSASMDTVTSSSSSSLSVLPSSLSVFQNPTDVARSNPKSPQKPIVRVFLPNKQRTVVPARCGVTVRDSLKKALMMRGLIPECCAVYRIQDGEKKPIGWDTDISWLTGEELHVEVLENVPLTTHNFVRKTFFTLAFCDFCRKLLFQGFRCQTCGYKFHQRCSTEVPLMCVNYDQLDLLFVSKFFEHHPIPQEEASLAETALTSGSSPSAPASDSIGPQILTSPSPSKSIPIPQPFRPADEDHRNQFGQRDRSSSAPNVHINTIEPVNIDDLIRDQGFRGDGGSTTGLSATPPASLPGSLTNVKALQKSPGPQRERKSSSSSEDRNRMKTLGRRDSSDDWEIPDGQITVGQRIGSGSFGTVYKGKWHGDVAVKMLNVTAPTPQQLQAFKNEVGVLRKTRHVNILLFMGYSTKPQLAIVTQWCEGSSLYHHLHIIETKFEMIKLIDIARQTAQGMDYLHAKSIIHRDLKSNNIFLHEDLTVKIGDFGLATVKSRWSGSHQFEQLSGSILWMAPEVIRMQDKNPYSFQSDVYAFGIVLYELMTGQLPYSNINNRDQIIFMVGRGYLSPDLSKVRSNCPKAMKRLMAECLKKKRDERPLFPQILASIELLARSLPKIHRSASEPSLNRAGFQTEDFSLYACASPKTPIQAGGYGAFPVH

**Q.** For O=S(=O)(NCCNc1nccc(-c2c(-c3ccc(O)cc3)nc3sccn23)n1)c1ccc(O)cc1, which IC50 [1] is on record?
**A.** 25100 nM

**Q.** What about the IC50 [2] of the same compound?
**A.** 9710 nM

**Q.** What about the IC50 [3] of the same compound?
**A.** 19400 nM

**Q.** What does the source list for COc1cccc(-c2nc3sccn3c2-c2ccnc(NCCNS(=O)(=O)c3ccccc3)n2)c1?
**A.** IC50 [1]: 120 nM; IC50 [2]: 941 nM; IC50 [3]: 220 nM

**Q.** What does the source list for Cc1ccc(S(=O)(=O)NCCCNc2nccc(-c3c(-c4ccccc4)nc4sccn34)n2)cc1?
**A.** IC50 [1]: 85.3 nM; IC50 [2]: 521 nM; IC50 [3]: 201 nM

**Q.** How did the IC50 [1] turn out when COc1cccc(-c2nc3sccn3c2-c2ccnc(NCCN3CCNS3(=O)=O)n2)c1 was run?
**A.** 10.5 nM

**Q.** And the IC50 [2]?
**A.** 20.3 nM

**Q.** What about the IC50 [3] of the same compound?
**A.** 5.61 nM

**Q.** With COc1ccc(S(=O)(=O)NCCCNc2nccc(-c3c(-c4cccc(OC)c4)nc4sccn34)n2)cc1 as the compound, how does the IC50 [1] read?
**A.** 156 nM

**Q.** What about the IC50 [2] of the same compound?
**A.** 589 nM

**Q.** What about the IC50 [3] of the same compound?
**A.** 164 nM

**Q.** With COc1cccc(-c2nc3sccn3c2-c2ccnc(NCCN3CCCN(C)S3(=O)=O)n2)c1 as the compound, how does the IC50 [1] read?
**A.** 2.62 nM

**Q.** And the IC50 [2]?
**A.** 8.26 nM

**Q.** And the IC50 [3]?
**A.** 2.33 nM

**Q.** For Cc1ccc(S(=O)(=O)NCCNc2nccc(-c3c(-c4ccc(O)cc4)nc4sccn34)n2)cc1, which IC50 [1] is on record?
**A.** 21300 nM

**Q.** And the IC50 [2]?
**A.** 11300 nM

**Q.** And the IC50 [3]?
**A.** 16500 nM

**Q.** Which results are given for Cc1ccc(S(=O)(=O)NCCNc2nccc(-c3c(-c4cccc(O)c4)nc4sccn34)n2)cc1?
**A.** IC50 [1]: 55 nM; IC50 [2]: 64 nM; IC50 [3]: 62 nM

**Q.** For O=S(=O)(NCCNc1nccc(-c2c(-c3cccc(O)c3)nc3sccn23)n1)c1ccccc1, which IC50 [1] is on record?
**A.** 19 nM

**Q.** And the IC50 [2]?
**A.** 35 nM

**Q.** And the IC50 [3]?
**A.** 21 nM

**Q.** Which results are given for Cc1ccc(S(=O)(=O)NCCCNc2nccc(-c3c(-c4cccc(O)c4)nc4sccn34)n2)cc1?
**A.** IC50 [1]: 9 nM; IC50 [2]: 18 nM; IC50 [3]: 13 nM

**Q.** Which IC50 [1] does the source give for COc1ccc(S(=O)(=O)NCCNc2nccc(-c3c(-c4cccc(OC)c4)nc4sccn34)n2)cc1 here?
**A.** 160 nM

**Q.** What about the IC50 [2] of the same compound?
**A.** 745 nM

**Q.** What about the IC50 [3] of the same compound?
**A.** 151 nM

**Q.** Which IC50 [1] does the source give for O=S(=O)(NCCNc1nccc(-c2c(-c3ccccc3)nc3sccn23)n1)c1ccc(O)cc1 here?
**A.** 65 nM

**Q.** And the IC50 [2]?
**A.** 97 nM

**Q.** And the IC50 [3]?
**A.** 75 nM

**Q.** How did the IC50 [1] turn out when O=S1(=O)NCCN1CCNc1nccc(-c2c(-c3cccc(O)c3)nc3sccn23)n1 was run?
**A.** 4.56 nM

**Q.** What about the IC50 [2] of the same compound?
**A.** 7.25 nM

**Q.** And the IC50 [3]?
**A.** 6.32 nM

**Q.** Which IC50 [1] does the source give for COc1ccc(-c2nc3sccn3c2-c2ccnc(NCCNS(=O)(=O)c3ccc(OC)cc3)n2)cc1 here?
**A.** 26300 nM

**Q.** What about the IC50 [2] of the same compound?
**A.** 9890 nM

**Q.** And the IC50 [3]?
**A.** 24300 nM

**Q.** Which IC50 [1] does the source give for COc1ccc(S(=O)(=O)NCCCNc2nccc(-c3c(-c4ccccc4)nc4sccn34)n2)cc1 here?
**A.** 66.1 nM

**Q.** And the IC50 [2]?
**A.** 299 nM

**Q.** And the IC50 [3]?
**A.** 98.3 nM

**Q.** What does the source list for COc1cccc(-c2nc3sccn3c2-c2ccnc(NCCCNS(=O)(=O)c3ccc(C)cc3)n2)c1?
**A.** IC50 [1]: 168 nM; IC50 [2]: 894 nM; IC50 [3]: 209 nM

**Q.** Which results are given for COc1cccc(-c2nc3sccn3c2-c2ccnc(NCCCNS(=O)(=O)c3ccc4ccccc4c3)n2)c1?
**A.** IC50 [1]: 165 nM; IC50 [2]: 842 nM; IC50 [3]: 172 nM

**Q.** Which IC50 [1] does the source give for COc1cccc(-c2nc3sccn3c2-c2ccnc(NCCNS(=O)(=O)c3cccc(F)c3)n2)c1 here?
**A.** 112 nM

**Q.** What about the IC50 [2] of the same compound?
**A.** 561 nM

**Q.** And the IC50 [3]?
**A.** 106 nM

**Q.** For O=S1(=O)N(CCNc2nccc(-c3c(-c4cccc(O)c4)nc4sccn34)n2)CCN1Cc1ccccc1, which IC50 [1] is on record?
**A.** 7.25 nM

**Q.** And the IC50 [2]?
**A.** 15.5 nM

**Q.** And the IC50 [3]?
**A.** 3.91 nM

**Q.** For O=S(=O)(NCCCNc1nccc(-c2c(-c3cccc(O)c3)nc3sccn23)n1)c1ccccc1, which IC50 [1] is on record?
**A.** 20 nM

**Q.** What about the IC50 [2] of the same compound?
**A.** 29 nM

**Q.** What about the IC50 [3] of the same compound?
**A.** 23 nM

**Q.** Which results are given for COc1cccc(-c2nc3sccn3c2-c2ccnc(NCCN3CCCNS3(=O)=O)n2)c1?
**A.** IC50 [1]: 9.96 nM; IC50 [2]: 18.1 nM; IC50 [3]: 7.22 nM

**Q.** COc1cccc(-c2nc3sccn3c2-c2ccnc(NCCCNS(=O)(=O)c3ccccc3)n2)c1 was tested. Which IC50 [1] did it give?
**A.** 109 nM

**Q.** What about the IC50 [2] of the same compound?
**A.** 721 nM

**Q.** What about the IC50 [3] of the same compound?
**A.** 129 nM

**Q.** With O=S(=O)(NCCNc1nccc(-c2c(-c3ccccc3)nc3sccn23)n1)c1ccc(F)cc1 as the compound, how does the IC50 [1] read?
**A.** 69.1 nM

**Q.** What about the IC50 [2] of the same compound?
**A.** 375 nM

**Q.** And the IC50 [3]?
**A.** 112 nM

**Q.** With COc1cccc(-c2nc3sccn3c2-c2ccnc(NCCN3CCN(Cc4ccccc4)S3(=O)=O)n2)c1 as the compound, how does the IC50 [1] read?
**A.** 8.36 nM

**Q.** And the IC50 [2]?
**A.** 17.3 nM

**Q.** What about the IC50 [3] of the same compound?
**A.** 4.32 nM

**Q.** How did the IC50 [1] turn out when O=S1(=O)NCCCN1CCNc1nccc(-c2c(-c3cccc(O)c3)nc3sccn23)n1 was run?
**A.** 5.21 nM

**Q.** And the IC50 [2]?
**A.** 9.56 nM

**Q.** And the IC50 [3]?
**A.** 7.21 nM

Source: ChEMBL document CHEMBL5046217, “Discovery of New Imidazo[2,1-b]thiazole Derivatives as Potent Pan-RAF Inhibitors with Promising In Vitro and In Vivo Anti-melanoma Activity” (J Med Chem, 2021)
